This note sets out measurements from ChEMBL document CHEMBL1133528, “Syntheses of 4'-C-ethynyl-beta-D-arabino- and 4'-C-ethynyl-2'-deoxy-beta-D-ribo-pentofuranosylpyrimidines and -purines and evaluation of their anti-HIV activity” (J Med Chem, 2000).

One test relates to MT4. Kind of test: Tested in vitro against MT-4 cells using MTT assay. The following applies: Homo sapiens. The format is functional. In a few lines: (§1)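 MT-4 cells (2 × 10⁴/mL) infected with 100 TCID₅₀ HIV-1_LAI, grown with drug dilution series 7 days at 37 °C. MTT added, 2 h at 37 °C, formazan dissolved in acidified 2-propanol with 4% Triton X-100, absorbance at 570 nm. Triplicates. EC₅₀ is concentration suppressing HIV-1 replication by 50%. SI calculated as CC₅₀/EC₅₀.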

The test system of test [1] is HeLa. Kind of test: (§2) Tested in vitro against HIV-1 104pre from HeLa-CD4-[…]-beta gal-cells using MAGI assay. The format is functional, cell-based. Conditions: Homo sapiens. In a few lines:
(§3)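 HeLa-CD4-LTR-β-gal indicator cells seeded at 10⁴ cells/well, cultured 24 h, then exposed to HIV-1_104pre at 30 TCID₅₀ for 2 h at 37 °C. Drug series added 2 h before or 2 h after virus, kept present without washing. At 48 h cells fixed (1% formaldehyde, 0.2% glutaraldehyde in PBS), X-Gal stained, blue infected cells counted under microscope.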

Test [2] addresses Human immunodeficiency virus type 1 reverse transcriptase (Human immunodeficiency virus 1) (UniProt Q72547). Description: Selectivity index expressed as CC50/EC50. The format is functional. In a few lines: as §1
Test [3] relates to HeLa. The test is described as §2. The format is functional, cell-based, human immunodefficiency virus type 1. Conditions: Homo sapiens. The essentials:
as §3

Each structure is given as a SMILES string.

In the test with MT4, `C#C[C@]1(CO)O[C@@H](n2ccc(=O)[nH]c2=O)C[C@@H]1O` showed a CC50 greater than 100000 nM.
In the case of `C#C[C@]1(CO)O[C@@H](n2ccc(N)nc2=O)C[C@@H]1O`, the concentration giving a half-maximal response (EC50) with HeLa [1] turned out to be 0.96 nM. The SI in test [2] turned out to be 192.
`C#C[C@]1(CO)O[C@@H](n2cc(Cl)c(=O)[nH]c2=O)C[C@@H]1O`: in the test on MT4, the CC50 amounted to 81700 nM. The compound also showed an SI in test [2] of 13.6.
Take `C#C[C@]1(CO)O[C@@H](n2cc(F)c(N)nc2=O)C[C@@H]1O`: in the test with MT4, the 50% cytotoxic concentration (CC50) was greater than 100000 nM. The EC50 in the test on HeLa [1] turned out to be 2 nM. The same compound had an SI in test [2] greater than 3330.
The matching figures for `C#C[C@]1(CO)O[C@@H](n2cnc3c(N)nc(N)nc32)C[C@@H]1O`: 820 nM, 1.9 nM and 2730.
Turning to `C#C[C@]1(CO)O[C@@H](n2cc(Br)c(=O)[nH]c2=O)C[C@@H]1O`, the cytotoxic concentration (CC50) in the test on MT4 is greater than 100000 nM. The SI in test [2] is greater than 44.
Compound `C#C[C@]1(CO)O[C@@H](n2cc(CC)c(=O)[nH]c2=O)C[C@@H]1O` returned a CC50 in the test on MT4 greater than 360000 nM.
Compound `C#C[C@]1(CO)O[C@@H](n2cnc3c(N)ncnc32)C[C@@H]1O` came in with a CC50 in the test with MT4 of 11700 nM. The compound also returned an EC50 in the test with HeLa [1] of 6.8 nM. Further, in test [2], the SI worked out at 975.
The compound `C#C[C@]1(CO)O[C@@H](n2cc(F)c(=O)[nH]c2=O)C[C@@H]1O` gave a half-maximal cytotoxic concentration (CC50) in the test on MT4 of 3400 nM.
Consider `Cc1cn([C@H]2C[C@H](N=[N+]=[N-])[C@@H](CO)O2)c(=O)[nH]c1=O` [ZIDOVUDINE], for which, in the test with MT4, the CC50 was greater than 100000 nM. Also, it took 2 nM to reach a half-maximal effect with HeLa [1] (EC50). This compound also displayed an SI in test [2] greater than 2630.
The matching figures for `C#C[C@]1(CO)O[C@@H](n2cc(C)c(N)nc2=O)C[C@@H]1O`: 700 nM, 5.7 nM and 63.
On to `C#C[C@]1(CO)O[C@@H](n2cc(Br)c(N)nc2=O)C[C@@H]1O`, for which, in the test with MT4, the CC50 is greater than 100000 nM.
Compound `C#C[C@]1(CO)O[C@@H](n2cnc3cncnc32)C[C@@H]1O` gave a CC50 in the test on MT4 greater than 380000 nM. This compound returned an EC50 in the test on HeLa [1] of 132000 nM. In test [2], this compound returned an SI greater than 3.2.
Regarding `C#C[C@]1(CO)O[C@@H](n2cc(I)c(N)nc2=O)C[C@@H]1O`, in the test with MT4, the CC50 was greater than 100000 nM.
In the case of `C#C[C@]1(CO)O[C@@H](n2cc(Cl)c(N)nc2=O)C[C@@H]1O`, the CC50 with MT4 is greater than 100000 nM.
`C#C[C@]1(CO)O[C@@H](n2cnc3c(O)ncnc32)C[C@@H]1O` gave a 50% cytotoxic concentration (CC50) in the test with MT4 of 216000 nM. Besides, the 50% effective concentration (EC50) in the test with HeLa [1] turned out to be 830 nM. Further, the SI in test [2] came out at 14.4.
The matching figures for `C#C[C@]1(CO)O[C@@H](n2cc(C)c(=O)[nH]c2=O)C[C@@H]1O`: greater than 380000 nM, 400 nM and greater than 623.
The matching figures for `C#C[C@]1(CO)O[C@@H](n2cc(I)c(=O)[nH]c2=O)C[C@@H]1O`: greater than 260000 nM, 360 nM and greater than 765.
Compound `C#C[C@]1(CO)O[C@@H](n2cnc3c(=O)[nH]c(N)nc32)C[C@@H]1O` yielded a CC50 in the test on MT4 of 1500 nM. Besides, the EC50 in the test with HeLa [3] is 7.1 nM. The same compound gave an SI in test [2] of 1070.
